{"source": "ChEMBL document CHEMBL1129356", "about": "“Novel 3,7-diheterabicyclo[3.3.1]nonanes that possess predominant class III antiarrhythmic activity in 1-4 day post infarction dog models: X-ray diffraction analysis of 3-[4-(1H-imidazol-1-yl)benzoyl]-7-isopropyl-3,7-diazabicyclo[3.3.1]nona ne dihydroperchlorate” (1996)", "key": {"[1]": {"tested_on": "Canis familiaris", "assay": "Antiarrhythmic property ventricular effective refractory period(drug free) is compared to lidocaine(2) using doses(3 and 6 mg/kg)", "type": "functional, Canis lupus familiaris, Heart", "how_it_was_run": "(§1)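 Mongrel dogs (about 12–25 kg), 1–4 days after coronary occlusion infarction, under sodium pentobarbital (~30 mg/kg) with 12-lead ECG monitoring. Agents and lidocaine were given iv at 3 and 6 mg/kg. Programmed ventricular stimulation was applied at baseline, about 2–5 min after each dose, and at 30 min. SVT was defined as ≥250 beats/min lasting ≥30 s. Pre means drug-free; post means after dosing.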"}, "[2]": {"tested_on": "Canis familiaris", "assay": "Tested for antiarrhythmic property by measuring ability to decrease Mean blood pressure(post drug) is compared to Lidocaine using doses(3 and 6 mg/kg)", "type": "functional, Canis lupus familiaris", "how_it_was_run": "as §1"}, "[3]": {"tested_on": "Canis familiaris", "assay": "Antiarrhythmic properties are compared to lidocaine(2) using doses(3 and 6 mg/kg). Time required for the ventricular myocardium to undergo depolarization and repolarization ((post drug)", "type": "functional, Canis lupus familiaris", "how_it_was_run": "as §1"}, "[4]": {"tested_on": "Canis familiaris", "assay": "Tested for antiarrhythmic property by measuring ability to decrease Mean blood pressure (drug free) is compared to Lidocaine using doses(3 and 6 mg/kg).", "type": "functional, Canis lupus familiaris", "how_it_was_run": "as §1"}, "[5]": {"tested_on": "Canis familiaris", "assay": "Tested for antiarrhythmic property by measuring ability to decrease heart rate(post drug) is compared to Lidocaine using doses(3 and 6 mg/kg).", "type": "functional, Canis lupus familiaris", "how_it_was_run": "as §1"}, "[6]": {"tested_on": "Canis familiaris", "assay": "Antiarrhythmic properties are compared to lidocaine(2) using doses(3 and 6 mg/kg). Time required for the ventricular myocardium to undergo depolarization and repolarization (drug free)", "type": "functional, Canis lupus familiaris", "how_it_was_run": "as §1"}, "[7]": {"tested_on": "Canis familiaris", "assay": "Antiarrhythmic property ventricular effective refractory period(post drug) is compared to lidocaine(2) using doses(3 and 6 mg/kg)", "type": "functional, Canis lupus familiaris, Heart", "how_it_was_run": "as §1"}, "[8]": {"tested_on": "Canis familiaris", "assay": "(§2) Antiarrhythmic property His-Purkinje conduction time(post drug) is compared to lidocaine(2) using doses(3 and 6 mg/kg)", "type": "functional, Canis lupus familiaris, His-Purkinje system", "how_it_was_run": "as §1"}, "[9]": {"tested_on": "Canis familiaris", "assay": "as §2", "type": "functional, Canis lupus familiaris, His-Purkinje system", "how_it_was_run": "as §1", "remark": "listed apart in the source"}, "[10]": {"tested_on": "Canis familiaris", "assay": "Tested for antiarrhythmic property by measuring ability to decrease heart rate(drug free) is compared to Lidocaine using doses (3 and 6 mg/kg).", "type": "functional, Canis lupus familiaris", "how_it_was_run": "as §1"}, "[11]": {"tested_on": "Canis familiaris", "assay": "Antiarrhythmic property Nonsustained ventricular tachycardia is compared to lidocaine(2) using doses(3 and 6 mg/kg)", "type": "functional, Canis lupus familiaris, Heart", "how_it_was_run": "as §1"}}}
{"compound": "c1ccc(CN2CC3CC(C2)CN(CC2CC2)C3)cc1", "values": [{"measurement": "VERP", "setting": "[1]", "result": 160, "unit": "ms"}, {"measurement": "MBP", "setting": "[2]", "result": 37, "unit": "mmHg"}, {"measurement": "QT", "setting": "[3]", "result": 260, "unit": "ms"}, {"measurement": "MBP", "setting": "[4]", "result": 130, "unit": "mmHg"}, {"measurement": "HR", "setting": "[5]", "result": 110, "unit": "beats min-1"}, {"measurement": "QT", "setting": "[6]", "result": 220, "unit": "ms"}, {"measurement": "VERP", "setting": "[7]", "result": 230, "unit": "ms"}, {"measurement": "HV interval", "setting": "[8]", "result": 50, "unit": "ms"}, {"measurement": "HV interval", "setting": "[9]", "result": 50, "unit": "ms"}, {"measurement": "HR", "setting": "[10]", "result": 130, "unit": "beats min-1"}, {"measurement": "NSVT", "setting": "[11]", "result": 3, "unit": "mg/kg"}]}
